One experiment has as its system Aedes aegypti. The experiment in a line: Larvicidal activity against Aedes aegypti larvae assessed as minimum concentration required to kill all larvae after 24 hrs by dilution test. Format: functional. Summed up:
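Roughly 10 A. aegypti larvae per tube in tap water. Compound added from geometric dilutions of a 1 mg/100 µL DMSO stock, with the volume made up to 10 mL, for final 50 to 1 ppm. Tubes kept in darkness at 26-28 °C for 24 h, then lethality scored under lab light. Value is the minimal concentration (ppm) killing all larvae.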

Experiment [1] has as its system Cladosporium cucumerinum. The experiment in a line: Antifungal activity against Cladosporium cucumerinum after 24 hrs by agar-dilution assay. Format: functional. In a few lines:
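Test solutions made by geometric dilution in DMSO from a 3 mg/mL DMSO stock, added to Sabouraud agar in wells at a final 60 to 3 µg/mL. C. cucumerinum suspended in distilled water and spread over the agar. Plates sealed hermetically, 30 °C for 24 h. Value is the MIC (µg/mL). Compound-free growth controls; duplicates; nystatin reference at 10 to 0.1 µg/mL.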

Experiment [2] has as its system Cladosporium cucumerinum. The experiment in a line: Antifungal activity against Cladosporium cucumerinum assessed as minimum concentration required to inhibit fungal growth after 2 to 3 days by bioautographic TLC assay. It is filed as functional. Summed up: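 Stocks at 1 mg/mL in dichloromethane (nystatin in MeOH), geometrically diluted over 1 to 0.015 mg/mL. 10 µL of each dilution applied to silica gel TLC plates. Plates then covered with C. cucumerinum in nutritive medium and held 2-3 days in a moist atmosphere. Clear zones read against a dark grey background. Value is the minimal amount (µg) inhibiting growth; nystatin reference.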

The subject of experiment [3] is Cladosporium cucumerinum. The experiment in a line: Antifungal activity against Cladosporium cucumerinum at 100 ug after 2 to 3 days by bioautographic TLC assay. Format: functional, organism-based. Summed up:
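Compounds in dichloromethane (1 mg/mL stock) were geometrically diluted across 1 to 0.015 mg/mL, and 10 µL of each dilution was applied to silica gel TLC plates. Plates were covered with C. cucumerinum in nutritive medium and incubated 2-3 days in moist boxes. The read-out was the minimal amount (µg) giving a clear inhibition zone on a dark gray background, up to 100 µg. Nystatin in MeOH served as the reference.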

In brackets after ≈: the same amount, converted by molar mass. Activity calls are given as the source filed them. The rule behind the calls is not given here.

With `CC(C)=CCc1c(O)cc(/C=C/c2ccccc2)cc1O` [CHIRICANINE A], the figures for the Activity in the experiment on Aedes aegypti and in the experiment with Cladosporium cucumerinum [2] were 6 ppm and 5 µg, respectively. 30 µg/mL (≈ 107 µM) was the least that counted as inhibitory against Cladosporium cucumerinum [1] (MIC).
As for `CC1(C)Oc2cc(/C=C/c3ccccc3)cc(O)c2C[C@@H]1O` [CHIRICANINE B], the Activity with Aedes aegypti is reported as greater than 50 ppm. In addition, the result in the experiment with Cladosporium cucumerinum [3] was inactive.
On the same counts, the results for `CC(C)=CCc1c(O)cc2c(c1/C=C/c1ccccc1)CC(O)C(C)(C)O2` (stereo unspecified) [CHIRICANINE D] are greater than 50 ppm and “inactive”.
On the same counts, the results for `COc1c(CC=C(C)C)c(O)cc(/C=C/c2ccccc2)c1CC=C(C)C` [CHIRICANINE C] are greater than 50 ppm and “inactive”.
On the same counts, the results for `CC(C)=CCc1c(O)cc(O)c(CC=C(C)C)c1/C=C/c1ccccc1` [LONGISTYLINE D] are 6 ppm and “inactive”.
As for `COc1cc(/C=C/c2ccccc2)cc(OC)c1` [3,5-O-DIMETHYLPINOSYLVIN], in the experiment on Aedes aegypti, the Activity turned out to be 3 ppm. In the experiment on Cladosporium cucumerinum [3], the result was inactive.
NYSTATIN gave an MIC against Cladosporium cucumerinum [1] of 1 µg/mL. The Activity in the experiment with Cladosporium cucumerinum [2] was determined as 0.2 µg.
As for `C=C(C)[C@H]1Cc2c(ccc3c2O[C@@H]2COc4cc(OC)c(OC)cc4[C@@H]2C3=O)O1` [ROTENONE], the Activity with Aedes aegypti is 3 ppm.

As usually defined, the MIC is the lowest concentration found to suppress growth.

(Values after ChEMBL document CHEMBL1150855, “Five new prenylated stilbenes from the root bark of Lonchocarpus chiricanus” (2001).)
